Experimental data pooled from the literature.
Each line is one published result; the experiments were not run side by side.
ABL1: Tyrosine-protein kinase ABL1 (ABL1, Homo sapiens, UniProt P00519)

| SMILES | target | assay | conditions | endpoint | value |
| --- | --- | --- | --- | --- | --- |
| N#CC1(c2ccccn2)CCN(Cc2cc(C(=O)O)c(=O)n3ccccc23)CC1 | Tyrosine-protein kinase ABL1, phosphorylated (ABL1, Homo sapiens, UniProt P00519, H396P) | cell-free assay, competition with immobilised ligand | 1 µM | remaining binding | 91% |
| Cn1cc(-c2cc(F)cc(N3CCn4c(cc5c4CCCC5)C3=O)c2CO)cc(Nc2ccc(N3CCN(C4COC4)CC3)cn2)c1=O | ABL1 | enzyme activity, inhibitor | 0.1 µM | inhibition | -1% |
| O=C(Nc1cccnn1)N1CCN([C@@H]2CCOc3cc(C(F)(F)F)ccc32)CC1 | ABL1 | enzyme activity, inhibitor | 20 µM | inhibition | -3% |
| Nc1ncc(-c2nc(N3CCOCC3)nc(N3CCOCC3)n2)c(C(F)F)n1 | Tyrosine-protein kinase ABL1, non-phosphorylated (ABL1, Homo sapiens, UniProt P00519, T315I) | binding, competition with immobilised ligand | 10 µM | remaining binding | 89% |
| CC(C)(C)c1cc(C=C(C#N)C#N)cc(Br)c1O | ABL1 | enzyme activity, inhibitor | 0.5 µM | remaining activity | 59.8% |
| C#Cc1n[nH]c2c(-c3cn([C@@H](C)c4ccccn4)c(=O)[nH]c3=O)cc(F)cc12 | ABL1 | enzyme activity, inhibitor | 0.1 µM | inhibition | -3.6% |
| Cc1nn(C)cc1-c1nc2c(N3CCN(Cc4ccc(Cl)cc4)CC3)c(Cl)cnc2[nH]1 | Tyrosine-protein kinase ABL1, phosphorylated (ABL1, Homo sapiens, UniProt P00519) | binding, competition with immobilised ligand | 1 µM | remaining binding | 100% |
| Cn1cncc1[C@@](O)(COc1ccc(C#N)cc1-c1ccc(OC(F)(F)F)cc1)c1ccc(C#N)cc1 | Tyrosine-protein kinase ABL1, non-phosphorylated (ABL1, Homo sapiens, UniProt P00519, Q252H) | cell-free assay, competition with immobilised ligand | 1 µM | remaining binding | 76% |
